Key:
[1] = folding enthalpy; higher = less favourable; fluorescence melt of hairpins on a sequencing array, two-state fit; settings: sodium 0.088 M
Method in brief: (§1)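 Hairpins were imaged by Cy3 fluorescence on a sequenced MiSeq flow cell with annealed Cy3 and quencher oligos, in 50 mM Na-HEPES pH 8.0, 25 mM NaCl, in 2.5 °C steps up to 60 °C. Bootstrapped two-state fits of normalised signals gave melting temperature and folding enthalpy. Four replicates were combined by inverse variance, and fitted temperatures were raised by 9.35 °C to match UV melts.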

[2] = melting temperature; fluorescence melt of hairpins on a sequencing array, two-state fit, raised by 9.35 °C to match UV melts; settings: sodium 0.088 M
Method in brief: as §1

Sequence	folding enthalpy [1] [kcal/mol]	Tm [2] [°C]
GGTGGAGGAAACTTCGCC ((.(.((....)).).))	-28.2	37.7
GGTGGCCCGAAAGGGACC (((..(((....))))))	-12.7	52.2
GGTGGCCGAAAGGCACC (((.(((....))))))	-18.5	61.8
GGTGGCGAAAGCCCTACC ((((((....)))..)))	-13.2	36.1
GGTGGCGAAAGCCGCACC ((((((....)))..)))	-9.89	47.7
GGTGGCGGAAACGCCATC (.(((((....))))).)	-16.4	59.9
GGTGGCGGAAACGCCGTC (..((((....))))..)	-10.1	45.1
GGTGGCTCGAAAGAGACC (((..(((....))))))	-13.5	42
GGTGGGCCGAAAGGCACC (((..(((....))))))	-10.5	50.5
GGTGGGGGAAACCCTGCC ((..(((....)))..))	-27.9	47.8
GGTGGGGGAAACCTCGCC ((.(.((....)).).))	-30.8	45.6
GGTGGTACGAAAGTAACC (((..(((....))))))	-19	43.8
GGTGGTCGAAAGACACC (((.(((....))))))	-17.5	54.8
GGTGGTCGAAAGACTACC (((.(((....))).)))	-43.2	57
GGTGTACCGAAAGGTACC (((..(((....))))))	-9.75	44.7
GGTGTAGGAAACTGCACC ((((.((....)).))))	-44.5	52.7
GGTGTCCGAAAGGAACC (((.(((....))))))	-19.8	48.3

Sequence	folding enthalpy [1] [kcal/mol]	Tm [2] [°C]
GGTGTCGAAAGACGCACC ((((((....)))..)))	-13.6	42.4
GGTGTCGAAAGACGTACC ((((((....)))..)))	-19.3	41.9
GGTGTCGAAAGACTACC ((((((....))).)))	-17.7	47.8
GGTGTCGAAAGACTGACC ((((((....)))..)))	-18.4	40.5
GGTGTCGGAAACGACGTC (..((((....))))..)	-12.3	36.8
GGTGTCGGAAACGGCATC (.((.((....)).)).)	-26.1	44.4
GGTGTGCGAAAGCAACC (((.(((....))))))	-17	52.1
GGTGTGCGAAAGCAGACC (((.(((....))).)))	-33.9	64.4
GGTGTGGCGAAAGCCACC (((..(((....))))))	-7.44	49
GGTGTGGGAAACCATACC (((.(((....))).)))	-33.5	50.8
GGTGTGGGAAACCGTACC (((..((....))..)))	-24.1	36.8
GGTGTTACGAAAGTAACC (((..(((....))))))	-13.8	45.2
GGTGTTCCGAAAGGAACC (((..(((....))))))	-9.16	47.7
GGTTAAACGAAAGTTACC (((..(((....))))))	-14.3	32
GGTTAAGCGAAAGCTACC (((..(((....))))))	-18.2	39.4
GGTTAAGGAAACTTGACC (((.(((....))).)))	-30.1	40.3
GGTTACCGAAAGGTGACC (((.(((....))).)))	-41.4	58.8

— the array DNA melting data of Ke et al. (doi:10.1101/2024.01.08.574731)
